Calls of active or inactive are those of the source. The calls are words filed in the database; no cut-off is given here.
Experiments:
[1] = Inhibition of AAC(2')-1c (unknown origin)
[2] = system: Ribosomal RNA A-site; experiment: Displacement of F-NEO from human cytosolic rRNA-A site after 10 to 20 mins by fluorescence assay relative to NEO; type: nucleic-acid assay; parameters: concentration or dose not given beside the values
Outline: (§1)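 100 nM F-NEO:A-site complex in 10 mM HEPES, 50 mM NaCl, 0.04 mM EDTA, pH 7.0, mixed with ligand and incubated 10-20 min at room temperature. Fluorescence read at ex 485/em 525 nm, in duplicate. Percent binding was computed from the intensities of ligand-treated complex, complex without ligand, and complex with neomycin.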

[3] = system: Staphylococcus aureus; experiment: Antibacterial activity against methicillin-resistant Staphylococcus aureus M0602 at 6.25 uM after 15 to 20 hrs by CLSI protocol based microdilution assay relative to control; type: functional
Outline: (§2)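 Exponential-phase cultures were exposed to 6.25 μM compound in duplicate with neomycin as reference, at 37 °C in a humidified incubator for 15-20 h. Broth and culture controls received sterile water with 1% DMSO. Percent growth inhibition was calculated against the growth and background controls.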

[4] = system: Staphylococcus aureus; experiment: Antibacterial activity against NEO-sensitive Staphylococcus aureus harboring NorA mutant at 6.25 uM after 15 to 20 hrs by CLSI protocol based microdilution assay relative to control; type: functional
Outline: as §2

[5] = system: Pseudomonas aeruginosa; experiment: Antibacterial activity against NEO-resistant Pseudomonas aeruginosa 27853 at 6.25 uM after 15 to 20 hrs by CLSI protocol based microdilution assay relative to control; type: functional
Outline: as §2

[6] = Inhibition of APH(3')-1a (unknown origin)
[7] = system: Ribosomal RNA A-site; experiment: Displacement of F-NEO from human mitochondrial rRNA-A site after 10 to 20 mins by fluorescence assay relative to NEO; type: nucleic-acid assay; parameters: concentration or dose not given beside the values
Outline: as §1

[8] = system: Staphylococcus epidermidis; experiment: Antibacterial activity against NEO-sensitive Staphylococcus epidermidis 12384 at 6.25 uM after 15 to 20 hrs by CLSI protocol based microdilution assay relative to control; type: functional
Outline: (§3)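 Single-concentration screen at 6.25 μM against exponential-phase cultures, in duplicate, with NEO as reference. Enterococcus was grown in BHI broth, M. smegmatis in TS broth with 0.05% Tween 80, and all other strains in TS broth. The 1% DMSO water vehicle was added to broth (background) and culture (growth control). Incubation was 37 °C, humidified, 15-20 h. Result is percent growth inhibition.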

[9] = Inhibition of Eis (unknown origin)
[10] = system: Listeria monocytogenes; experiment: Antibacterial activity against NEO-sensitive Listeria monocytogenes ATCC 19115 at 6.25 uM after 15 to 20 hrs by CLSI protocol based microdilution assay relative to control; type: functional
Outline: as §3

[11] = Inhibition of AAC(6')-1e (unknown origin)
[12] = system: Klebsiella oxytoca; experiment: Antibacterial activity against NEO-sensitive Klebsiella oxytoca HM-625 at 6.25 uM after 15 to 20 hrs by CLSI protocol based microdilution assay relative to control; type: functional
Outline: as §3

[13] = system: Ribosomal RNA A-site; experiment: Displacement of F-NEO from Escherichia coli rRNA-A site after 10 to 20 mins by fluorescence assay relative to NEO; type: nucleic-acid assay; parameters: concentration or dose not given beside the values
Outline: as §1

[14] = target: Ribosomal RNA A-site; experiment: Displacement of F-NEO from human cytosolic rRNA-A site after 10 to 20 mins by fluorescence assay; type: nucleic-acid assay
Outline: (§4)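 A 100 nM F-NEO:A-site RNA complex in 10 mM HEPES, 50 mM NaCl, 0.04 mM EDTA, pH 7.0 was titrated with 2-fold dilutions of ligand from 20 to 0.009 μM, or from 60 or 40 μM for weaker ligands. Incubated 10-20 min at room temperature, fluorescence read at ex 485/em 525 nm. IC50 from dose-response curve fit.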

[15] = system: Bacillus anthracis; experiment: Antibacterial activity against NEO-sensitive Bacillus anthracis BA852 at 6.25 uM after 15 to 20 hrs by CLSI protocol based microdilution assay relative to control; type: functional
Outline: as §2

[16] = system: Klebsiella pneumoniae; experiment: Antibacterial activity against Klebsiella pneumoniae NR-151410 at 6.25 uM after 15 to 20 hrs by CLSI protocol based microdilution assay relative to control; type: functional
Outline: as §3

[17] = system: Staphylococcus aureus; experiment: Antibacterial activity against NEO-sensitive Staphylococcus aureus 25923 at 6.25 uM after 15 to 20 hrs by CLSI protocol based microdilution assay relative to control; type: functional
Outline: as §3

[18] = Displacement of F-NEO from human mitochondrial rRNA-A site C1410U mutant after 10 to 20 mins by fluorescence assay
Outline: as §4

[19] = system: Acinetobacter baumannii; experiment: Antibacterial activity against NEO-sensitive Acinetobacter baumannii ATCC 19606 at 6.25 uM after 15 to 20 hrs by CLSI protocol based microdilution assay relative to control; type: functional, ATCC 19606 = CIP 70.34 = JCM 6841
Outline: as §3

[20] = system: Enterococcus faecium; experiment: Antibacterial activity against NEO-intermediate sensitive Enterococcus faecium BM4105-RF at 6.25 uM after 15 to 20 hrs by CLSI protocol based microdilution assay relative to control; type: functional
Outline: as §3

[21] = system: Staphylococcus aureus; experiment: Antibacterial activity against methicillin-resistant Staphylococcus aureus SU-5 at 6.25 uM after 15 to 20 hrs by CLSI protocol based microdilution assay relative to control; type: functional
Outline: as §2

[22] = system: Enterococcus faecalis; experiment: Antibacterial activity against NEO-intermediate sensitive Enterococcus faecalis ATCC 29212 at 6.25 uM after 15 to 20 hrs by CLSI protocol based microdilution assay relative to control; type: functional
Outline: as §3

[23] = system: Ribosomal RNA A-site; experiment: Displacement of F-NEO from Escherichia coli rRNA-A site after 10 to 20 mins by fluorescence assay; type: nucleic-acid assay
Outline: as §4

[24] = system: Staphylococcus aureus; experiment: Antibacterial activity against methicillin-resistant Staphylococcus aureus A960649 at 6.25 uM after 15 to 20 hrs by CLSI protocol based microdilution assay relative to control; type: functional
Outline: as §2

[25] = system: Escherichia coli; experiment: Antibacterial activity against NEO-sensitive Escherichia coli harboring TolC mutant at 6.25 uM after 15 to 20 hrs by CLSI protocol based microdilution assay relative to control; type: functional
Outline: as §2

[26] = target: Ribosomal RNA A-site; experiment: Displacement of F-NEO from human mitochondrial rRNA-A site after 10 to 20 mins by fluorescence assay; type: nucleic-acid assay
Outline: as §4

[27] = Inhibition of AAC(3)-4 (unknown origin)
[28] = Inhibition of APH(2\")-1a (unknown origin)
[29] = system: Staphylococcus aureus; experiment: Antibacterial activity against methicillin-resistant Staphylococcus aureus 33591 at 6.25 uM after 15 to 20 hrs by CLSI protocol based microdilution assay relative to control; type: functional
Outline: as §2

[30] = system: Escherichia coli; experiment: Antibacterial activity against NEO-sensitive Escherichia coli ATCC 25922 at 6.25 uM after 15 to 20 hrs by CLSI protocol based microdilution assay relative to control; type: functional
Outline: as §3

[31] = organism: Homo sapiens; experiment: Displacement of F-NEO from human mitochondrial rRNA-A site C1410U mutant after 10 to 20 mins by fluorescence assay relative to NEO; parameters: concentration or dose not given beside the values
Outline: as §1

[32] = organism: Homo sapiens; experiment: Displacement of F-NEO from human mitochondrial rRNA-A site A1490G mutant after 10 to 20 mins by fluorescence assay relative to NEO
Outline: as §1

[33] = Antibacterial activity against NEO-sensitive Enterobacter cloacae 13047 at 6.25 uM after 15 to 20 hrs by CLSI protocol based microdilution assay relative to control; type: functional, Enterobacter cloacae subsp. cloacae, ATCC 13047
Outline: as §3

| Structure (SMILES) | inhibition [1] | inhibition [2] | Activity [3] | Activity [4] | Activity [5] | inhibition [6] | inhibition [7] | Activity [8] | inhibition [9] | Activity [10] | inhibition [11] | Activity [12] | inhibition [13] | IC50 [14] | Activity [15] | Activity [16] | Activity [17] | IC50 [18] | Activity [19] | Activity [20] | also measured |
| --- | --- | --- | --- | --- | --- | --- | --- | --- | --- | --- | --- | --- | --- | --- | --- | --- | --- | --- | --- | --- | --- |
| NC[C@@H]1O[C@H](O[C@H]2[C@@H](O)[C@H](O[C@@H]3[C@@H](O)[C@H](N)C[C@H](N)[C@H]3O[C@H]3O[C@H](CN)[C@@H](O)[C@H](O)[C@H]3N)O[C@@H]2CSCCNC(=S)NCCCCCCNC(=O)CCCc2ccc3ccc4cccc5ccc2c3c45)[C@H](N)[C@@H](O)[C@@H]1O | Active | 75% | 0% | 100% | 14% | Active | 70% | 80% | Active | 91% | Active | 21% | 64% | 0.252 µM | 100% | 33% | 98% | 0.18 µM | 8% | 18% | Activity [21]: 0%; Activity [22]: 51%; IC50 [23]: 0.254 µM; Activity [24]: 87%; Activity [25]: 100%; IC50 [26]: 0.235 µM; inhibition [27]: Active; inhibition [28]: Active; Activity [29]: 47%; Activity [30]: 11%; inhibition [31]: 91%; inhibition [32]: 58%; Activity [33]: 29% |
| NC[C@@H]1O[C@H](O[C@H]2[C@@H](O)[C@H](O[C@@H]3[C@@H](O)[C@H](N)C[C@H](N)[C@H]3O[C@H]3O[C@H](CN)[C@@H](O)[C@H](O)[C@H]3N)O[C@@H]2CSCCNC(=O)CCCc2ccc3ccc4cccc5ccc2c3c45)[C@H](N)[C@@H](O)[C@@H]1O | inactive | 66% | 32% | 53% | 7% | inactive | 74% | 82% | inactive | 49% | inactive | 13% | 78% | 0.175 µM | 100% | 20% | 36% | 0.126 µM | 10% | 0% | Activity [21]: 34%; Activity [22]: 18%; IC50 [23]: 0.148 µM; Activity [24]: 30%; Activity [25]: 100%; IC50 [26]: 0.168 µM; inhibition [27]: inactive; inhibition [28]: inactive; Activity [29]: 20%; Activity [30]: 7%; inhibition [31]: 92%; inhibition [32]: 58%; Activity [33]: 0% |
